Measured values from the M2OR odorant receptor database.

What was measured:
Details in all cases: stereoisomer not certain
OR10A3 (Homo sapiens) = molecular target: T1, OR10A3 (Homo sapiens) (UniProt P58181)
T1 sequence (whole entry): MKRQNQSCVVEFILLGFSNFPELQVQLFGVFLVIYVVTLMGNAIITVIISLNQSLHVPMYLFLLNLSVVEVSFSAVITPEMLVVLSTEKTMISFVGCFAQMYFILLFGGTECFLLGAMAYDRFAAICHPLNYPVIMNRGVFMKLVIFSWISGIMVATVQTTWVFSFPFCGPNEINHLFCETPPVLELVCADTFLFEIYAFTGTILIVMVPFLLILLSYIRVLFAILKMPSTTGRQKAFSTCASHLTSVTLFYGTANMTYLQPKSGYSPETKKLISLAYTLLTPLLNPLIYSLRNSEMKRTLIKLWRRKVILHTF
Procedure, shortened: (§1)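 Assay methods differ from source to source, frequently being transient luciferase assays in mammalian cell lines. For each receptor–molecule pair, the label responsive (active) applies when the original authors judged the measured signal statistically different from baseline, and non-responsive (inactive) applies otherwise.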

OR10A4 (Homo sapiens) = molecular target: T2, OR10A4 (Homo sapiens) (UniProt Q9H209)
T2 sequence (whole entry): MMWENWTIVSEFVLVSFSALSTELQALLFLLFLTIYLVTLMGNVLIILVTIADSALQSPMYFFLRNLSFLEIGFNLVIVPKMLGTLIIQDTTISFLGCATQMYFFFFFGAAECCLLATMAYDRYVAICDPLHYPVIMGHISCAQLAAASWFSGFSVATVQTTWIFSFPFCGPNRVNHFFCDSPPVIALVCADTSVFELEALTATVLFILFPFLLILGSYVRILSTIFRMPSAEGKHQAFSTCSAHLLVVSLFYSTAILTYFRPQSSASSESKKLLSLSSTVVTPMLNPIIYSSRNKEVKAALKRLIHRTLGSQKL
Procedure, shortened: as §1

OR10A5 (Homo sapiens) = molecular target: T3, OR10A5 (Homo sapiens) (UniProt Q9H207)
T3 sequence (whole entry): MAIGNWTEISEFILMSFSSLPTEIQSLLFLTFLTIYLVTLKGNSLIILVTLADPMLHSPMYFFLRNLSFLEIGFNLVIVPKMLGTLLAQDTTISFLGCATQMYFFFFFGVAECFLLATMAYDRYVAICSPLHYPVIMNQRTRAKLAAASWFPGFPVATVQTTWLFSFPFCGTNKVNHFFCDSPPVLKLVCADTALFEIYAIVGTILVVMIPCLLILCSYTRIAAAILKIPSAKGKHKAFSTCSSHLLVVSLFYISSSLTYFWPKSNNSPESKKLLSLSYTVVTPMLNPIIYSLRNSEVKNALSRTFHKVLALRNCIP
Procedure, shortened: as §1

OR10A6 (Homo sapiens) = molecular target: T4, OR10A6 (Homo sapiens) (UniProt Q8NH74)
T4 sequence (whole entry): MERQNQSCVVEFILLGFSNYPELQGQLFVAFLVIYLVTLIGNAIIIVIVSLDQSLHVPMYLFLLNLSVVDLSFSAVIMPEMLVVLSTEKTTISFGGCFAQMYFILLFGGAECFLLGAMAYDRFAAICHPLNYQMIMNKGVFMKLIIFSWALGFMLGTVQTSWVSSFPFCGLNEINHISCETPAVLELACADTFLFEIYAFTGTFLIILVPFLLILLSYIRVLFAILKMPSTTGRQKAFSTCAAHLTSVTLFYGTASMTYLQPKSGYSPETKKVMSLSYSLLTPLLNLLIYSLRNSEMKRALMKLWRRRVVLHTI
Procedure, shortened: as §1

OR10A7 (Homo sapiens) = molecular target: T5, OR10A7 (Homo sapiens) (UniProt Q8NGE5)
T5 sequence (whole entry): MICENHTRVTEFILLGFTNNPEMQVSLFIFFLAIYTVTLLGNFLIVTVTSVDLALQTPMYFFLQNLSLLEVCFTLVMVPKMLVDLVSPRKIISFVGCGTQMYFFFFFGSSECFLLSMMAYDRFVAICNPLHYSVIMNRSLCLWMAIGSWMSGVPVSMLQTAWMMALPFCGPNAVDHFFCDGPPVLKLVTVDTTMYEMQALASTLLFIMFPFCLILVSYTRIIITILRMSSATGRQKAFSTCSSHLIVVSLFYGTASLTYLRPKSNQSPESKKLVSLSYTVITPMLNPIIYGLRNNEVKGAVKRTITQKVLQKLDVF
Procedure, shortened: as §1

OR10AD1 (Homo sapiens) = molecular target: T6, OR10AD1 (Homo sapiens) (UniProt Q8NGE0)
T6 sequence (whole entry): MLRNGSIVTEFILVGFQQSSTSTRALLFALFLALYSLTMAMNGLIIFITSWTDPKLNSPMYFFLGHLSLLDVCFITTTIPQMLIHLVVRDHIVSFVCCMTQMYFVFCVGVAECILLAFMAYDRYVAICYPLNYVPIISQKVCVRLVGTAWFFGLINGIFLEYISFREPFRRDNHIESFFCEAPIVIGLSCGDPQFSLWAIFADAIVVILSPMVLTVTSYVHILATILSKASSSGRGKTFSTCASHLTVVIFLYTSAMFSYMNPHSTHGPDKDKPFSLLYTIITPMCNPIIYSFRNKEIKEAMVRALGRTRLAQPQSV
Procedure, shortened: as §1

OR10AG1 (Homo sapiens) = molecular target: T7, OR10AG1 (Homo sapiens) (UniProt Q8NH19)
T7 sequence (whole entry): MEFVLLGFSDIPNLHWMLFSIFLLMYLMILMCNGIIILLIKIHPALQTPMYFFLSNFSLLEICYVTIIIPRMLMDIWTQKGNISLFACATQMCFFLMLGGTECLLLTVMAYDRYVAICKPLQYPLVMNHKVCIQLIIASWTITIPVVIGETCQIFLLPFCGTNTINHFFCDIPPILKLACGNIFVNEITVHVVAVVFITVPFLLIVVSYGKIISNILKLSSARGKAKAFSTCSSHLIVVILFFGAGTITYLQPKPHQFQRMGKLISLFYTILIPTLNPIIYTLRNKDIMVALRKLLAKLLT
Procedure, shortened: as §1

OR10C1 (Homo sapiens) = molecular target: T8, OR10C1 (Homo sapiens) (UniProt Q96KK4)
T8 sequence (whole entry): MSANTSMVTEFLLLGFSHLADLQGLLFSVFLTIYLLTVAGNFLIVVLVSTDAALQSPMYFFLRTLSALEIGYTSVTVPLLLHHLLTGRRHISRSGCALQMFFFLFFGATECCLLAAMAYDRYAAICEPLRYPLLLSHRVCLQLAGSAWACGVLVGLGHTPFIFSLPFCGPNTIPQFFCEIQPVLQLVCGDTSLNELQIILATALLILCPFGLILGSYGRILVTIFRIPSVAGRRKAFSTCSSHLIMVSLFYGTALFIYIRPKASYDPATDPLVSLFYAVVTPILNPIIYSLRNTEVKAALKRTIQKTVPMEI
Procedure, shortened: as §1

OR10D3 (Homo sapiens) = molecular target: T9, OR10D3 (Homo sapiens) (UniProt Q8NH80)
T9 sequence (whole entry): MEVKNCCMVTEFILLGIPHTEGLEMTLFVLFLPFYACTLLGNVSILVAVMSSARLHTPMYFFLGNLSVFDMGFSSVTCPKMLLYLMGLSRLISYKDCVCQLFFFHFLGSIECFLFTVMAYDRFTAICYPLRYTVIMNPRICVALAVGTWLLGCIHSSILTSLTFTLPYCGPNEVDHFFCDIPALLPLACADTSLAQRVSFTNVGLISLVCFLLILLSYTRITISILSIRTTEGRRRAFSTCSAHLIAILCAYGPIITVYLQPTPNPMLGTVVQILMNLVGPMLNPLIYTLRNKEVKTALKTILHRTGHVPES
Procedure, shortened: as §1

OR10AC1 (Homo sapiens) = OR10AC1 (Homo sapiens) (UniProt Q8NH08)
OR10AC1 (Homo sapiens), sequence (Q8NH08 whole entry): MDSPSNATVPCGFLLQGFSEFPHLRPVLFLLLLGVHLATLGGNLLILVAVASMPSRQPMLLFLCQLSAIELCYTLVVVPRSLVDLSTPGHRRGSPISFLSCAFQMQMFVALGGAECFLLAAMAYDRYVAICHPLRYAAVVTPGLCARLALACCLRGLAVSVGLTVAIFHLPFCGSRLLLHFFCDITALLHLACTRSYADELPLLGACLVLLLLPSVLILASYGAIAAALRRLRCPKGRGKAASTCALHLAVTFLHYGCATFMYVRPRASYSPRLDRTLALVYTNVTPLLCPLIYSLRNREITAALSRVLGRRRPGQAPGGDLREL
Procedure, shortened: as §1

Measured: odorant receptor agonist call

CC(CO)CS (stereo unspecified)
not listed: OR10AC1 (Homo sapiens)
inactive: all other assays above

CC(=O)c1c(C)c([N+](=O)[O-])c(C(C)(C)C)c([N+](=O)[O-])c1C
not listed: OR10A3 (Homo sapiens) | OR10D3 (Homo sapiens)
inactive: all other assays above

CCC1OC(C)=C(O)C1=O (stereo unspecified)
not listed: OR10AC1 (Homo sapiens)
inactive: all other assays above

CCCCC(S)C(C)CO (stereo unspecified)
not listed: OR10AC1 (Homo sapiens)
inactive: all other assays above

CCCC(S)CCOC(C)=O (stereo unspecified)
not listed: OR10AC1 (Homo sapiens)
inactive: all other assays above

CC1(C)CC(=O)CC(=O)C1
inactive: OR10A7 (Homo sapiens)

CCCCCC(=O)C(C)C(C)=O (stereo unspecified)
not listed: OR10AC1 (Homo sapiens)
inactive: all other assays above

CCCCCCC=CCCC=O
not listed: OR10AC1 (Homo sapiens)
inactive: all other assays above

CC1=C(O)C(=O)OC1C (stereo unspecified)
not listed: OR10AC1 (Homo sapiens)
inactive: all other assays above

CC1=NC(C)C(C)S1 (stereo unspecified)
not listed: OR10AC1 (Homo sapiens)
inactive: all other assays above

Cc1cnc(C)c(C)n1
not listed: OR10AC1 (Homo sapiens)
inactive: all other assays above

CC(C)CS
inactive: OR10A7 (Homo sapiens)

CCC(S)C(C)CO (stereo unspecified)
not listed: OR10AC1 (Homo sapiens)
inactive: all other assays above

CCC(=O)OCCCc1ccccc1
inactive: OR10A6 (Homo sapiens)

CCC1OC(=O)C(O)=C1C (stereo unspecified)
not listed: OR10AC1 (Homo sapiens)
inactive: all other assays above

CC1CCCCCCCCCCCCC(=O)C1 (stereo unspecified)
not listed: OR10A3 (Homo sapiens) | OR10D3 (Homo sapiens)
inactive: all other assays above

CCCCCC(S)C(C)CO (stereo unspecified)
not listed: OR10AC1 (Homo sapiens)
inactive: all other assays above

CC1=C(O)C(=O)C(C)O1 (stereo unspecified)
not listed: OR10AC1 (Homo sapiens)
inactive: all other assays above
